From ChEMBL document CHEMBL1135454, “SAR and X-ray. A new approach combining fragment-based screening and rational drug design: application to the discovery of nanomolar inhibitors of Src SH2” (J Med Chem, 2002)

Experiments:
[1] = biological target: T1, Proto-oncogene tyrosine-protein kinase Src (Homo sapiens, UniProt P12931); assay: Binding affinity for Src protein tyrosine kinase SH2 domain using scintillation proximity binding assay (SPA)
[2] = biological target: T1, Proto-oncogene tyrosine-protein kinase Src; assay: Binding affinity for Src SH2 domain in scintillation proximity binding assay (SPA) - inactive
[3] = biological target: T1, Proto-oncogene tyrosine-protein kinase Src; assay: (§1) Binding affinity for Src protein tyrosine kinase SH2 domain using surface plasmon resonance (SPR) assay
[4] = biological target: T1, Proto-oncogene tyrosine-protein kinase Src; assay: Binding affinity towards Src protein tyrosine kinase SH2 domain using scintillation proximity binding assay (SPA)
[5] = biological target: T1, Proto-oncogene tyrosine-protein kinase Src; assay: Binding affinity for Src SH2 domain in scintillation proximity binding assay (SPA)
[6] = biological target: T1, Proto-oncogene tyrosine-protein kinase Src; assay: as §1; remark: listed apart in the source
Procedure, shortened: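 Surface plasmon resonance with human Src SH2 domain (aa 145–251), E. coli-expressed and purified by cation exchange and gel filtration. Ligands compete for binding; IC50 reported.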

[7] = biological target: T1, Proto-oncogene tyrosine-protein kinase Src; assay: Binding affinity towards Src protein tyrosine kinase SH2 domain using surface plasmon resonance (SPR) assay
[8] = biological target: T1, Proto-oncogene tyrosine-protein kinase Src; assay: Binding affinity towards Src protein tyrosine kinase SH2 domain protein using scintillation proximity binding assay (SPA)

T1 sequence (P12931 2-536 limits assumed): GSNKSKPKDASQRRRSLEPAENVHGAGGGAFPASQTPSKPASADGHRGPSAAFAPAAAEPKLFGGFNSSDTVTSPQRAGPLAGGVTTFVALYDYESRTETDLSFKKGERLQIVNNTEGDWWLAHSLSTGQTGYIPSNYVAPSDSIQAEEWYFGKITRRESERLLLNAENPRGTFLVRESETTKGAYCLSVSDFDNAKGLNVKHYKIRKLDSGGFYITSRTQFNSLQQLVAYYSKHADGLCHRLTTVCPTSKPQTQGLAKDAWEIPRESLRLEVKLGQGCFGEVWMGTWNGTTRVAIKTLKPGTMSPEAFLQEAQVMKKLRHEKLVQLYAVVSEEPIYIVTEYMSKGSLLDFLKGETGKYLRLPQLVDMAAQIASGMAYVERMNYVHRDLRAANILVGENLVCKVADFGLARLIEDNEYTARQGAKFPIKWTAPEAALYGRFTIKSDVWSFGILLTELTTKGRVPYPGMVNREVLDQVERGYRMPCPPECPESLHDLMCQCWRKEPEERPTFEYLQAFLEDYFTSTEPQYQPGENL

COc1cccc(C=O)c1OP(=O)(O)O
IC50 [1]: 95 µM

CC(CC(=O)O)(CC(=O)O)c1ccccc1
IC50 [2]: Not Active

O=P(O)(O)Oc1ccccc1 [PHENYL DIHYDROGEN PHOSPHATE]
IC50 [1]: 300 µM | IC50 [3]: 5000 µM

O=C(O)CC(C(=O)O)c1ccccc1 (stereo not drawn)
IC50 [2]: Not Active

O=C(O)CC(CC(=O)O)c1ccccc1
IC50 [2]: Not Active

O=C(O)CC(CC(=O)O)(c1ccccc1)c1ccccc1
IC50 [2]: Not Active

Cc1ccc(C(C(=O)O)C(=O)O)c(COC=O)c1
IC50 [4]: 100 µM

Cc1ccc(CC(=O)O)c(C=O)c1
IC50 [5]: 385 µM

O=Cc1ccccc1OP(=O)(O)O
IC50 [5]: 80 µM | IC50 [3]: 300 µM

Cc1cc(C=O)cc(C)c1OP(=O)(O)O
IC50 [6]: 5000 µM

O=S(=O)(O)C(O)c1ccccc1 (stereo not drawn)
IC50 [2]: Not Active

COC(=O)c1cc(C[C@H](NC(C)=O)C(=O)N[C@H]2CCCCN(Cc3ccc(-c4ccccc4)cc3)C2=O)ccc1C(C(=O)O)C(=O)O
IC50 [7]: 0.556 µM

O=Cc1cccc(OP(=O)(O)O)c1
IC50 [5]: 600 µM | IC50 [3]: 2100 µM

Cc1cc(C=O)c(OP(=O)(O)O)c(C=O)c1
IC50 [5]: 39 µM

CCC(C(N)=O)(C(=O)O)c1ccccc1 (stereo not drawn) [PHENYLETHYLMALONAMIDE -]
IC50 [2]: Not Active

CC[C@H](C)[C@H](NC(=O)[C@H](CCC(=O)O)NC(=O)[C@H](CCC(=O)O)NC(=O)[C@H](Cc1ccc(OP(=O)(O)O)cc1)NC(C)=O)C(N)=O
IC50 [5]: 0.15 µM | IC50 [3]: 0.001 µM

COC(=O)c1cc(C[C@@H](NC(C)=O)C(=O)N[C@H]2CCCCN(Cc3ccc(-c4ccccc4)cc3)C2=O)ccc1C(C(=O)O)C(=O)O
IC50 [7]: 0.007 µM

O=C(O)C(c1ccc(O)cc1)S(=O)(=O)O (stereo not drawn)
IC50 [8]: 190 µM

O=C(O)C(c1ccccc1)S(=O)(=O)O (stereo not drawn)
IC50 [4]: 192 µM
